The structures appear in SMILES notation.

One data set deals with T1, Thrombopoietin receptor (Homo sapiens, UniProt P40238).
T1 sequence (P40238 whole entry): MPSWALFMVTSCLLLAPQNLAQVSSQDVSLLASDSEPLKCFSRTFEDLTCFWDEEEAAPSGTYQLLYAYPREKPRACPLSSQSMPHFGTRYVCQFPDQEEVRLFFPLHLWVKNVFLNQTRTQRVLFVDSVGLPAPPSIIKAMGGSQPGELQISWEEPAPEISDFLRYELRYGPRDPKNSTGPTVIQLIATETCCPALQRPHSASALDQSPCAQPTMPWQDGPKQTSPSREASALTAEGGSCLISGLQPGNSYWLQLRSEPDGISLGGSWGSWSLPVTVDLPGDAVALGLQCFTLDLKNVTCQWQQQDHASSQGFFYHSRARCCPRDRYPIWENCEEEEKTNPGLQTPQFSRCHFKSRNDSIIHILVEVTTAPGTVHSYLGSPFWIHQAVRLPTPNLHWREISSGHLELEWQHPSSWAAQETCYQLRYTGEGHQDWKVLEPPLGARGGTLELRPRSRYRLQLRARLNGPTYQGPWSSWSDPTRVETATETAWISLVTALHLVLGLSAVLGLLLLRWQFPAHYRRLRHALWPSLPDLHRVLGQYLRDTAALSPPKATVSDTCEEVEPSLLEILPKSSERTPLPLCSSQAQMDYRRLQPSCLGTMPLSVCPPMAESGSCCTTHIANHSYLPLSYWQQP
The experiment in a line: Agonist activity at recombinant human c-Mpl receptor transfected in BA/F3 cells assessed as increase in cell proliferation by cell counting analysis. To be noted: baf3. The format is cell-based. Summed up: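 Ba/F3 cells stably transfected with human c-Mpl by electroporation with blasticidin selection. 1×10^4 cells/well in RPMI-1640 with 10% FBS, with test substance (100 nM to 10 μM final), overnight at 37°C in 5% CO2. Cell Counting Kit added for about 5 h, then A450 read. Scale: untreated wells 0%, reference c-Mpl agonist at 1 μM 100%. EC30 from logistic regression.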

Data set [1] deals with Muscarinic acetylcholine receptor M3 (Homo sapiens) (UniProt P20309). The experiment in a line: Positive allosteric modulation of recombinant human muscarinic acetylcholine receptor M3 expressed in CHOK1 cells assessed as increase in carbachol-induced intracellular calcium flux at 10 uM preincubated for 5 mins followed by carbachol addition by Fluo4-AM dye based FLIPR assay relative to carbachol. To be noted: CHO-K1. The format is functional, cell-based. Summed up: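 CHO-K1 cells stably expressing human or rat M1–M5; M2 and M4 lines also co-express human Gα16. Cells loaded with 3.1 μM Fluo-4 AM in HBSS/20 mM HEPES pH 7.5/BSA/2.5 mM probenecid for ~2 h at room temperature. Test substance at 10 μM final, then carbachol (0.0024 nM–100 μM) ~5 min later; Ca2+ read by FLIPR Tetra. Fold shift = carbachol EC50 without / with test substance, from logistic fits.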
Muscarinic acetylcholine receptor M3 (Homo sapiens), sequence (P20309 whole entry, looked up): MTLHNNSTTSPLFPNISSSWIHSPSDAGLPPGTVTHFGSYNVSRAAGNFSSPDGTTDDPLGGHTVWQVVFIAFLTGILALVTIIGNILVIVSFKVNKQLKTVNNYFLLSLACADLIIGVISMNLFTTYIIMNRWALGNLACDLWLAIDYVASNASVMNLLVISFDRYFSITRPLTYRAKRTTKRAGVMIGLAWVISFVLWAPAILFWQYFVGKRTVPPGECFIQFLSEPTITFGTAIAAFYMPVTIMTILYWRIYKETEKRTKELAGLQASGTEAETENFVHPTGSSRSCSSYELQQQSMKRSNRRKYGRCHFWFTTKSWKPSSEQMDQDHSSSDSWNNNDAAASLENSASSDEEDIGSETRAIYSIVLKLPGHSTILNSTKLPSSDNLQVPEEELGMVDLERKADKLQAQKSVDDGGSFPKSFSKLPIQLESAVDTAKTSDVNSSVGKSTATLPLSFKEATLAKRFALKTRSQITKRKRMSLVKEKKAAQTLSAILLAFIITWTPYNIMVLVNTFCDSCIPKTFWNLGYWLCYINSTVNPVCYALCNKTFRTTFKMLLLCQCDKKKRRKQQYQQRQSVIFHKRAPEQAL
(In general: Calcium flux is commonly read through the fluorescence of an indicator in the cells.)

As for `C[C@@H]1CCCN1Cc1sc(NC(=O)c2cnc(N3CCC(C(=O)O)CC3)cn2)nc1-c1cc(Cl)cs1.Cl.Cl`, the EC30 – broadly, the point of the concentration-response curve where the effect stands at 30% – on Thrombopoietin receptor is 0.35 µM. Further, the fold change (FC) in data set [1] turned out to be 186.
For the molecule `C[C@@H]1CCCN1Cc1sc(NC(=O)c2cnc(N3CCC(C(=O)O)CC3)cn2)nc1-c1cc(Cl)cc(C(F)(F)F)c1.Cl.Cl`, the EC30 at Thrombopoietin receptor was 0.15 µM. Moreover, the fold change (FC) in data set [1] stood at 168.
For `COc1ccc(-c2nc(NC(=O)c3ccc(OCC(=O)O)cc3)sc2CN2CCCC(C)(C)C2)cc1C(F)(F)F`, in data set [1], the fold change (FC) came out at 204.
Consider `COCCN(Cc1sc(NC(=O)c2cnc(N3CCC(C(=O)O)CC3)cn2)nc1-c1ccc(OC)c(C(F)(F)F)c1)CC(C)C.Cl.Cl`, for which the EC30 on Thrombopoietin receptor was above 10 µM. Also, the fold change (FC) in data set [1] amounted to 84.
With `COC[C@@H]1CCCN1Cc1sc(NC(=O)c2cnc(N3CCC(C(=O)O)CC3)cn2)nc1-c1ccc(OC)c(C(F)(F)F)c1.Cl.Cl`, the EC30 on Thrombopoietin receptor was above 10 µM. The fold change (FC) in data set [1] came out at 72.
Regarding `C[C@@H]1CCCN1Cc1sc(NC(=O)C2CCN(c3ccc(C(=O)O)cn3)CC2)nc1-c1cc(Cl)cs1` (racemic), the fold change (FC) in data set [1] worked out at 2.8.
On to `C[C@@H]1CCCN1Cc1sc(NC(=O)c2cnc(N3CCC(C(=O)O)CC3)cn2)nc1-c1ccc(Cl)c(C(F)(F)F)c1.Cl.Cl`, for which the EC30 at Thrombopoietin receptor amounted to 1.72 µM. The fold change (FC) in data set [1] came to 118.
Take `COc1ccc(-c2nc(NC(=O)c3cnc(OCC(=O)O)cn3)sc2CN2CCCC(C)(C)C2)cc1C(F)(F)F`: the fold change (FC) in data set [1] stood at 175.
As to `COc1ccc(-c2nc(NC(=O)c3cnc(N4CCC(C(=O)O)CC4)cn3)sc2CN2CCCC[C@H]2C)cc1C(F)(F)F.Cl.Cl`, the EC30 on Thrombopoietin receptor is above 10 µM. The fold change (FC) in data set [1] turned out to be 94.
As for `COc1ccc(-c2nc(NC(=O)c3cnc(N4CCC(C(=O)O)CC4)cn3)sc2CN2CCCC(C)(C)C2)cc1C(F)(F)F.Cl.Cl`, the EC30 on Thrombopoietin receptor is above 10 µM. Further, the fold change (FC) in data set [1] is 238.
With `COc1ccc(-c2nc(NC(=O)c3cnc(C(=O)O)cn3)sc2CN2CCCC(C)(C)C2)cc1C(F)(F)F`, the fold change (FC) in data set [1] amounted to 39.
For `COc1ccc(-c2nc(NC(=O)c3ccc(O)cc3)sc2CN2CCCC(C)(C)C2)cc1C(F)(F)F`, the fold change (FC) in data set [1] is 8.9.
On the same count and under the same terms, under `COc1ccc(-c2nc(NC(=O)c3cnc(NCC(=O)O)cn3)sc2CN2CCCC(C)(C)C2)cc1C(F)(F)F` stands 162; under `C[C@@H]1CCCN1Cc1sc(NC(=O)c2cnc(N3CCC(C(=O)O)CC3)nc2)nc1-c1cc(Cl)cs1`, 65.
Turning to `COc1ccc(-c2nc(NC(=O)c3cnc(N4CCC(C(=O)O)CC4)cn3)sc2CN2CCC[C@H]2C)cc1C(F)(F)F.Cl.Cl`, at Thrombopoietin receptor, the concentration for an effect of 30% (EC30) was above 10 µM. The fold change (FC) in data set [1] was 73.
As to `CCC[C@@H]1CCCN1Cc1sc(NC(=O)c2cnc(N3CCC(C(=O)O)CC3)cn2)nc1-c1ccc(OC)c(C(F)(F)F)c1.Cl.Cl`, at Thrombopoietin receptor, the EC30 was above 10 µM. Further, the fold change (FC) in data set [1] turned out to be 128.
On to `COc1ccc(-c2nc(NC(=O)c3cnc(N(C)CC(=O)O)cn3)sc2CN2CCCC(C)(C)C2)cc1C(F)(F)F`, for which the fold change (FC) in data set [1] was determined as 137.
As for `C[C@@H]1CCCN1Cc1sc(NC(=O)c2cnc(N3CCC(C(=O)O)CC3)c(F)c2)nc1-c1cc(Cl)cs1.Cl.Cl`, the EC30 on Thrombopoietin receptor is 0.0032 µM. For the same molecule, the fold change (FC) in data set [1] was found to be 132.
For `COc1ccc(-c2nc(NC(=O)c3cnc(N4CCC(C(=O)O)CC4)cn3)sc2CN2CCC[C@@H]2C)cc1C(F)(F)F.Cl.Cl`, the EC30 on Thrombopoietin receptor was above 10 µM. In data set [1], the fold change (FC) was 25.
